PPC-1+TRAIL kill = compounds killing PPC-1 cancer cells with TRAIL present, primary screen, TRAIL potentiator project, ATPLite luminescence, uHTS; PPC-1 cells + TRAIL, ATPLite viability luminescence; cell killing (% activity), % at 4 µM or 5 µM; 0.41% of 220,000 active;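 active = cell killing above 50% in the first pass at 4 µM, then a duplicate retest at 5 µM averaging 50% or more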;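 also: plate controls were cells with TRAIL plus DMSO for no effect and medium-only wells lacking cells for full effect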
HSP90 inh = HSP90 inhibitors, primary screen, cell lysate, luminescence; Rabbit reticulocyte lysate, luciferase refolding luminescence, 3 h; 0.91% of 290,000 active; inhibition, % at 5.6 µM; AID 1789, 2009;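 active = inhibition above the screen-wide mean plus 3 SD, computed separately per campaign, cut at about 16% in these data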;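 also: 0% = DMSO wells and 100% = 60 µM geldanamycin wells; inhibitors lower the luminescence because luciferase stays unfolded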
C8 TRAIL sens = viability loss with TRAIL in NB7+C8 cells, primary screen, TRAIL sensitizer project, cell-based, ATPlite luminescence | inhibition (viability loss, TRAIL sensitization), % at 10 µM | 1% of 360,000 active;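 active = compounds causing at least 50% loss of cell viability in the single-dose screen, relative to plate controls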
FLuc act counter = FLuc activators, initial screening, artefact control for FLuc-dependent activation tests, biochemical, ATPlite luminescence; activation factor at 10 µM; 200,000 tested, under 10 active; Luciferin 4-monooxygenase (Photinus pyralis), P08659; ATPlite luciferase biochemical, 10 min; 0 = ATP-free wells, 1 = DMSO control;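 active = luciferase activation factor, scaled between plate controls, of at least 2 with compound at 10 µM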
Target sequence (P08659 whole entry, looked up): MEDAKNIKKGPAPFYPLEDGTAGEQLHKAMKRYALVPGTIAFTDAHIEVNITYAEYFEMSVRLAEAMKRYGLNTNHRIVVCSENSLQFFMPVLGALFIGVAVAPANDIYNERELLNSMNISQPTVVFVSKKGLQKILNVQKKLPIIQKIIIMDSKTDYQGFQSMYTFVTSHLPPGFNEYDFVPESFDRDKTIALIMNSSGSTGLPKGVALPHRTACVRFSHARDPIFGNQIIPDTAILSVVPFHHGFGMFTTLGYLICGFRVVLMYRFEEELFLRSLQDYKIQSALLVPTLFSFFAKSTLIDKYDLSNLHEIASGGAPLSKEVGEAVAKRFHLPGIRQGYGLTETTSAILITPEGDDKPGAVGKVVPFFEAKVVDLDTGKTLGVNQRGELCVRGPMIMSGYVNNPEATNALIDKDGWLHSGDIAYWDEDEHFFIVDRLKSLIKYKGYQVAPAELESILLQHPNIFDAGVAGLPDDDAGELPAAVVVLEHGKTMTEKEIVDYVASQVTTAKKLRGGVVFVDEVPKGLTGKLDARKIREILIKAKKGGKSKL
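Assay system: Luciferase/luciferin detection reagent, cell-free biochemical luciferase assay / Also added: ATP substrate / Schedule: 10 min at ambient temperature / Measured by: luminescence measurement of luciferase light output / Benchmarks: low control with PBS replacing ATP, high control enzyme plus ATP without compound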
FLuc inhib CS = firefly luciferase enzyme inhibitors, primary screen, artefact control for luciferase-based inhibitor screens, biochemical, luminescence, ATPLite; AID 1006, 2008; 1.5% of 200,000 active; inhibition, % at 10 µM; 10 min;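 active = inhibition above about 50% when tested at 10 µM, limit read from the data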
HSP90 confirm = HSP90 inhibitors, confirmation, cell lysate, luminescence | shares compounds with HSP90 inh | rabbit reticulocyte lysate, luciferase refolding luminescence, 3 h | inhibition, % at 5.9 µM | 64% of 2,300 active; in the data active = inhibition above about 18%;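 also: 0% = vehicle wells and 100% = reference inhibitor wells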
luciferase ctr = firefly luciferase inhibitors, HSP90 counter-screen, confirmation, artefact control for HSP90 inhibitor project, biochemical, luminescence, triplicate. shares compounds with HSP90 inh. purified native firefly luciferase. inhibition, % at 5.9 µM. 48% of 2,300 active;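 active = inhibition above the mean inhibition of all tested sample wells plus 3 SD, cut at about 10% in these data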;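 also: 0% = DMSO with luciferase and 100% = wells lacking luciferase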
* hit, by the source's call; nt = not tested or not shown. Shown are actives, neighbours in structure and some others; about 2% of the full set was active somewhere.

SMILES | PPC-1+TRAIL kill | HSP90 inh | C8 TRAIL sens | FLuc act counter | FLuc inhib CS | HSP90 confirm | luciferase ctr
COCCCN(CC(=O)O)S(=O)(=O)c1cccc(Cl)c1 | 12.2 | 0.8 | 3.5 | 1.1 | -10.0 | nt | nt
CN(c1ccccc1)S(=O)(=O)c1ccc(C(=O)N2CCN(c3ccccc3)CC2)cc1 | nt | nt | -12.0 | nt | nt | nt | nt
CCOc1ccc(-c2nc(CN3CCCCC3CCn3cccn3)c(C)o2)cc1 (centres undefined) | 0.2 | 17.9* | 3.6 | nt | nt | 36.3* | 0.2
Cc1ccccc1C(=O)Nc1ccc2c(c1)OCCO2 | nt | 43.4* | 61.8* | nt | nt | 45.0* | 34.0*
CCOc1cc(/C=C2\C(=O)N(c3ccc(C(N)=O)cc3)N=C2C)ccc1OC(=O)c1cccs1 | -12.3 | 7.0 | -7.4 | 1.1 | -5.1 | nt | nt
Cc1nn(-c2cccc(C(F)(F)F)c2)c(Cl)c1/C=N/Nc1cccc(C(=O)O)c1 | 21.6 | 11.3 | -7.8 | 0.9 | 6.7 | nt | nt
Cc1noc(C(=O)Nc2ccc(Cl)cc2)c1Cl | nt | 25.3* | nt | nt | nt | 1.8 | -3.4
Cc1ccc(N2CC(O)=C(c3nc4ccccc4c(=O)[nH]3)C2=N)cc1C | 10.9 | 25.0* | -0.8 | 1 | -3.3 | -11.0 | -10.0
C=C1CCC2C(C)(C)[C@H](O)CC[C@@]2(C)[C@@H]1COc1cc(=O)oc2ccccc12 (some centres undefined) | -0.3 | 7.7 | 8.7 | 1.1 | -7.0 | nt | nt
COC(=O)C(Cc1ccccc1)NC(=O)C(CC(C)C)NC(=O)OC(C)(C)C (centres undefined) | -5.0 | 1.7 | -6.3 | 1.1 | -5.3 | nt | nt
N/C(=N\OC(=O)Cc1ccccc1)c1ccccn1 | -12.0 | 0.1 | 10.0 | 0.9 | 12.0 | nt | nt
COc1ccc2c(c1)c(C(=O)CN1CCN(c3ccccc3)CC1)c(C)n2C | 1.1 | -1.5 | nt | nt | nt | nt | nt
Cc1ccc(C(=O)NCC2CCCO2)cc1S(=O)(=O)N1CCCCC1 (centres undefined) | nt | -0.5 | 5.6 | nt | nt | nt | nt
CCOc1ncccc1C(=O)OCC(=O)Nc1nnc(-c2ccccc2)o1 | nt | nt | 9.0 | nt | nt | nt | nt
Cc1cccc(OC(C)C(=O)N2CCCN(C)CC2)c1C (centres undefined) | nt | 1.5 | 5.6 | nt | nt | nt | nt
Cc1cccc(C(=O)Nc2ccc(NC(=O)c3cccc(C)c3)cc2)c1 | nt | nt | 25.4 | nt | nt | nt | nt
O=C(NCc1cc(C(F)(F)F)ccc1Cl)c1cccc2c1C(=O)c1ccc(N3CCCCC3)cc1S2(=O)=O | nt | nt | 8.6 | nt | nt | nt | nt
Cc1ccc(-c2nc(C)c(C(=O)O)s2)cc1 | 11.1 | 74.5* | 16.4 | 0.6 | 43.0 | 84.9* | 17.1*
CSc1ccccc1C(=O)NCc1ccc(S(N)(=O)=O)cc1 | 15.6 | 0.5 | -0.5 | 1.1 | -6.1 | nt | nt
Cc1ccc(NCC(=O)c2ccc(C)cc2)cc1 | nt | 22.4* | 13.4 | nt | nt | 4.8 | -11.7
CCCNC(=O)c1ccc(C)c(NC(=O)C2=C(C)OCCS2)c1 | nt | -9.0 | 13.7 | nt | nt | nt | nt
CCN(CC)C(=O)Cn1cc(S(=O)(=O)CC(=O)N2CCOCC2)c2ccccc21 | nt | -6.7 | -21.7 | nt | nt | nt | nt
CC(=O)c1sc(-c2ccc(Cl)cc2)cc1N | 16.3 | 18.0* | 5.3 | nt | nt | -5.8 | -18.7
Cc1cc(=O)[nH]c(SCC(=O)N2CCN(S(=O)(=O)c3ccccc3)C2)n1 | -0.2 | -0.8 | 3.2 | 1 | -0.4 | nt | nt
CCOC(=O)CSc1nc2ccccc2c(=O)n1NC(=O)c1ccccc1 | 24.6 | 20.1* | -9.3 | 1 | -1.3 | 0.6 | -4.2
SMILES | PPC-1+TRAIL kill | HSP90 inh | C8 TRAIL sens | FLuc act counter | FLuc inhib CS | HSP90 confirm | luciferase ctr
Cc1ccc2nc(-c3sc4nc(C)cc(C)c4c3N)[nH]c2c1 | 30.6 | 24.8* | 56.0* | 0.4 | 63.8* | 23.3* | 18.8*
CN(C)CCCN(C(=O)c1ccc(S(=O)(=O)N2CCc3ccccc3C2)cc1)c1nc2c(F)cccc2s1 | nt | 2.7 | 4.5 | nt | nt | nt | nt
Cc1cc(C)c2nc(N3CCC(C(=O)NCCCN4CC(C)CC(C)C4)CC3)sc2c1 (centres undefined) | 15.9 | 30.7* | 5.0 | 1 | -4.7 | 40.1* | 6.4
CSc1ccc(/C=N/Nc2ccc(Cl)c(C(=O)O)c2)cc1 | 6.3 | 33.1* | 1.1 | 0.9 | 14.4 | 79.9* | 54.3*
COc1ccc(/C=N/Nc2nnc(C)n2N)cc1OC | 20.3 | 18.7* | -15.0 | 1 | -0.2 | 1.2 | -7.4
C[C@@H]1CN([C@@H](C)CO)C(=O)CCCn2nncc2CO[C@@H]1CN(C)C(=O)c1ccncc1 | nt | nt | 8.2 | nt | nt | nt | nt
COc1ccc(C(=O)Nn2c(SCC(=O)c3ccccc3)nc3ccccc3c2=O)cc1 | 29.3 | 48.1* | 18.5 | 0.8 | 24.1 | 53.4* | 48.4*
CS(=O)(=O)c1ccc(Sc2nc3ccccc3[nH]2)c([N+](=O)[O-])c1 | 5.7 | -1.1 | 4.0 | 1 | -1.0 | nt | nt
CCc1ccc(NC(=O)c2n[nH]c(=O)c3ccccc23)cc1 | 10.8 | -0.4 | 4.3 | nt | nt | nt | nt
COC(=O)c1cc(S(=O)(=O)NCC2CCN(CCc3ccc(OC)cc3)CC2)cn1C | nt | 1.4 | 0.5 | nt | nt | nt | nt
COCCNc1c(-c2ccc(OC)c(OC)c2)nc2ccc(Cl)cn12 | nt | 20.5* | 22.6 | 0.9 | 6.8 | -6.8 | -7.2
CCc1nnc(NC(=O)c2n[nH]c(=O)c3ccccc23)s1 | 4.5 | 26.4* | 0.9 | nt | nt | -6.4 | -8.9
CCOc1ccc2nc(NC(=O)CSc3cn[nH]n3)sc2c1 | nt | 19.0* | 31.0 | nt | nt | 25.3* | 13.7*
COc1ccc(C(c2c(C)[nH]n(-c3ccccc3)c2=O)c2c(C)[nH]n(-c3ccccc3)c2=O)cc1OC | 9.2 | 21.9* | 4.2 | 0.7 | 25.2 | -1.4 | -8.7
O=C(O)c1cc(N/N=C/c2ccc(N3CCOCC3)cc2)ccc1Cl | 9.3 | 38.8* | -0.1 | nt | nt | 82.8* | 64.7*
CC(C)(C)c1ccc(C(=O)Nc2cccc3c(=O)[nH][nH]c(=O)c23)cc1 | 31.0 | 46.6* | 47.3 | 0.3 | 69.7* | 62.5* | 20.8*
CC(=O)Nc1ccc(NC(=O)c2ccccc2S(=O)(=O)c2ccc([N+](=O)[O-])cc2)cc1 | 16.9 | 0.1 | 0.6 | 1 | 1.4 | nt | nt
COc1ccc(-c2csc(Nc3ccc(S(N)(=O)=O)cc3)n2)cc1OC | 20.6 | 23.3* | -8.6 | 1.1 | -6.2 | -6.7 | -6.4
O=C(Nc1ccccn1)c1onc2c1CCCC2 | 67.1* | 36.5* | 76.7* | 0.1 | 86.7* | 76.2* | 68.2*
CN1CCN(C(=O)c2ccc(-c3cnc4cccnn34)cc2)CC1 | nt | nt | -3.2 | nt | nt | nt | nt
Cc1cccc(C)c1NC(=O)/C(C#N)=C/c1ccc(-c2ccc(C(=O)O)cc2)o1 | nt | 33.9* | 4.4 | nt | nt | 35.9* | -9.5
O=C(O)c1ccc2nc(CO)[nH]c2c1 | -7.1 | 36.4* | -14.9 | 1.1 | -7.7 | 20.2* | -2.4
Cc1cc(C)c(C#N)c(SCc2nnc(-c3ccccc3)o2)n1 | 72.3* | 67.1* | 69.2* | 1 | -1.1 | 58.0* | 33.1*
Cc1ccc(NC(=O)c2cc(S(=O)(=O)N3CCCCC3)c[nH]2)cc1C | nt | 2.2 | 2.6 | nt | nt | nt | nt
CCOC(=O)N1CCN(C(=O)C[C@@H]2C[C@@]3(C(=O)OC)CCCCC=C3N(CCc3ccc(OC)c(OC)c3)C2=O)CC1 | nt | nt | 6.8 | nt | nt | nt | nt
